Laboratory results: ChEMBL document CHEMBL1131201, “N-(benzyloxycarbonyl)glycine esters and amides as new anticonvulsants” (J Med Chem, 1998)

Experiments:
Mus musculus [1] = test: Compound was tested for anticonvulsant activity in maximal electroshock seizure(MES) test after 3 hours upon intraperitoneal administration to mice; format: functional; details: ip
In short: (§1)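 Male OF1 mice (15-25 g), free access to water only during testing. Compound given ip and maximal electroshock applied at 30 min or 3 h. Typically 8-10 mice per compound, dose and time point. Screening at initial 0.4 mmol/kg, scored as protected/tested.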

Mus musculus [2] = test: Compound was tested for anticonvulsant activity in maximal electroshock seizure(MES) test after 30 min upon intraperitoneal administration to mice at a dose of 120 mg/kg; Animals protected / Animals tested = 0/8; format: functional; in short: as §1
[3] = Lipophilicity value was evaluated; format: physicochemical; details: RP-HPLC
In short: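 Lipophilicity by RP-HPLC on a C18 column at 1.0 mL/min. Mobile phases were 10-50% […] with 50-90% 0.01 M phosphate buffer pH 7.4. Triplicate runs per eluent. log k_o extrapolated from at least four eluent compositions. ClogP also calculated.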

Mus musculus [4] = test: Compound was tested for anticonvulsant activity in maximal electroshock seizure(MES) test after 30 min upon intraperitoneal administration to mice; format: functional; details: ip, 0.5 h; in short: as §1
Mus musculus [5] = test: Compound was tested for anticonvulsant activity in maximal electroshock seizure(MES) test after 3 hr upon intraperitoneal administration to mice; format: functional; details: ip; in short: as §1
Mus musculus [6] = test: Compound was tested for anticonvulsant activity in maximal electroshock seizure(MES) test after 3 hours upon intraperitoneal administration to mice at a dose of 116 mg/kg; Animals protected / Animals tested = 3/8; format: functional; in short: as §1
Mus musculus [7] = test: Ratio of the animals protected to animals tested after 30 min. in the MES test after intraperitoneal administration to mice at a dose of 150 mg/kg; Animals protected / Animals tested = 2/10; format: functional; in short: as §1
Mus musculus [8] = test: Ratio of the animals protected to animals tested after 3h in the MES test after intraperitoneal administration to mice at a dose of 150 mg/kg; Animals protected / Animals tested = 3/8; format: functional; in short: as §1
Mus musculus [9] = test: Compound was tested for anticonvulsant activity in maximal electroshock seizure(MES) test after 30 min upon intraperitoneal administration to mice at a dose of 58 mg/kg; Animals protected / Animals tested = 2/10; format: functional; in short: as §1
Mus musculus [10] = test: Compound was tested for anticonvulsant activity in maximal electroshock seizure(MES) test after 3 hours upon intraperitoneal administration to mice at a dose of 106 mg/kg; Animals protected / Animals tested = 4/8; format: functional; in short: as §1
Mus musculus [11] = test: Compound was tested for anticonvulsant activity in maximal electroshock seizure(MES) test after 30 min upon intraperitoneal administration to mice at a dose of 120 mg/kg; Animals protected / Animals tested = 1/8; format: functional; in short: as §1
Mus musculus [12] = test: Compound was tested for anticonvulsant activity in maximal electroshock seizure(MES) test after 3 hours upon intraperitoneal administration to mice at a dose of 750 mg/kg; format: functional; details: ip; in short: as §1
Mus musculus [13] = test: Compound was tested for anticonvulsant activity in maximal electroshock seizure(MES) test after 30 min upon intraperitoneal administration to mice at a dose of 750 mg/kg; format: functional; details: ip, 0.5 h; in short: as §1
Mus musculus [14] = test: The average latency on the onset of the seizures compared to the controls after 30 min in the strychnine test in mice at a dose of 220 mg/kg; format: functional
In short: (§2)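 Male NMRI mice (18-25 g). Compound in DMSO given ip at 2 mL/kg. Strychnine chlorhydrate in saline (1.2 mg/mL, 1 mL/kg) given sc 30 min or 3 h later, with 30 min observation. Seizure onset latency expressed as % of the mean control latency (mean ± SD, n = 8-10).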

Mus musculus [15] = test: The average latency on the onset of the seizures compared to the controls after 3h in the strychnine test in mice at a dose of 220 mg/kg; format: functional; in short: as §2
Mus musculus [16] = test: Compound was tested for anticonvulsant activity in maximal electroshock seizure(MES) test after 30 min upon intraperitoneal administration to mice at a dose of 89 mg/kg; Animals protected / Animals tested = 2/8; format: functional; in short: as §1
Mus musculus [17] = test: Ratio of the animals protected to animals tested after 30 min. in the MES test after intraperitoneal administration to mice at a dose of 150 mg/kg; Animals protected / Animals tested = 1/8; format: functional; in short: as §1
Mus musculus [18] = test: Ratio of the animals protected to animals tested after 3h in the MES test after intraperitoneal administration to mice at a dose of 150 mg/kg; Animals protected / Animals tested = 5/10; format: functional; in short: as §1
Mus musculus [19] = test: Compound was tested for anticonvulsant activity in maximal electroshock seizure(MES) test after 30 min upon intraperitoneal administration to mice at a dose of 114 mg/kg; Animals protected / Animals tested = 3/10; format: functional; in short: as §1
Mus musculus [20] = test: Compound was tested for anticonvulsant activity in maximal electroshock seizure(MES) test after 3 hours upon intraperitoneal administration to mice at a dose of 114 mg/kg; Animals protected / Animals tested = 4/8; format: functional; in short: as §1
Mus musculus [21] = test: Compound was tested for anticonvulsant activity in maximal electroshock seizure(MES) test after 3 hours upon intraperitoneal administration to mice at a dose of 120 mg/kg; Animals protected / Animals tested = 6/9; format: functional; in short: as §1
Mus musculus [22] = test: Compound was tested for anticonvulsant activity in maximal electroshock seizure(MES) test after 30 min upon intraperitoneal administration to mice at a dose of 120 mg/kg; Animals protected / Animals tested = 4/10; format: functional; in short: as §1
Mus musculus [23] = test: The average latency on the onset of the seizures compared to the controls after 30 min in the strychnine test in mice at a dose of 209 mg/kg; format: functional; in short: as §2
Mus musculus [24] = test: The average latency on the onset of the seizures compared to the controls after 3 hr in the strychnine test in mice at a dose of 209 mg/kg; format: functional; in short: as §2
Mus musculus [25] = test: Compound was tested for anticonvulsant activity in maximal electroshock seizure(MES) test after 30 min upon intraperitoneal administration to mice at a dose of 84 mg/kg; Animals protected / Animals tested = 2/8; format: functional; in short: as §1
Mus musculus [26] = test: Percent of the tonic seizures after 30 min in the 3-mercaptopropionic acid test in mice at a dose of 209 mg/kg, ip; format: functional; details: route intraperitoneal
In short: (§3)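 Male NMRI mice (18-25 g). Compound in DMSO given ip at 2 mL/kg. 3-Mercaptopropionic acid 40 mg/kg ip in saline given 30 min or 3 h later. Tonic seizures recorded and expressed as % of animals.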

Mus musculus [27] = test: Percent of the tonic seizures after 30 min in the 3-mercaptopropionic acid test in mice at a dose of 418 mg/kg, ip; format: functional; details: route intraperitoneal; in short: as §3
Mus musculus [28] = test: Percent of the tonic seizures after 3h in the 3-mercaptopropionic acid test in mice at a dose of 209 mg/kg, ip; format: functional; details: route intraperitoneal; in short: as §3
Mus musculus [29] = test: Percent of the tonic seizures after 3h in the 3-mercaptopropionic acid test in mice at a dose of 418mg/kg, ip; format: functional; in short: as §3
Mus musculus [30] = test: The average latency on the onset of the seizures compared to the controls after 30 min in the strychnine test at a dose of 207 mg/kg; format: functional; in short: as §2
Mus musculus [31] = test: The average latency on the onset of the seizures compared to the controls after 3h in the strychnine test at a dose of 207 mg/kg; format: functional; in short: as §2
Mus musculus [32] = test: Compound was tested for anticonvulsant activity in maximal electroshock seizure(MES) test after 3 hours upon intraperitoneal administration to mice at a dose of 166 mg/kg; Animals protected / Animals tested = 6/9; format: functional; in short: as §1
Mus musculus [33] = test: Compound was tested for anticonvulsant activity in maximal electroshock seizure(MES) test after 30 min upon intraperitoneal administration to mice at a dose of 166 mg/kg; Animals protected / Animals tested = 3/9; format: functional; in short: as §1
Mus musculus [34] = test: Percent of the tonic seizures after 30 min in the 3-mercaptopropionic acid test at a dose of 207 mg/kg; format: functional; in short: as §3
Mus musculus [35] = test: Percent of the tonic seizures after 3h in the 3-mercaptopropionic acid test at a dose of 207 mg/kg; format: functional; in short: as §3
Mus musculus [36] = test: Compound was tested for anticonvulsant activity in maximal electroshock seizure(MES) test after 30 min upon intraperitoneal administration to mice at a dose of 89 mg/kg; Animals protected / Animals tested = 3/8; format: functional; in short: as §1
Mus musculus [37] = test: Compound was tested for anticonvulsant activity in maximal electroshock seizure(MES) test after 3 hours upon intraperitoneal administration to mice at a dose of 89 mg/kg; Animals protected / Animals tested = 4/10; format: functional; in short: as §1

Compound: Cc1ccc(NC(=O)CNC(=O)OCc2ccccc2)cc1
- ED50 (Mus musculus [1]): 27.4 mg/kg
- Protected/tested (Mus musculus [2]): 0
- Log Ko [3]: 3.99

Compound: CC(C)NC(=O)CNC(=O)OCc1ccccc1
- ED50 (Mus musculus [1]): 9.5 mg/kg
- ED50 (Mus musculus [4]): 14 mg/kg
- Log Ko [3]: 2.65

Compound: CNC(=O)CNC(=O)OCc1ccccc1
- ED50 (Mus musculus [1]): 7.8 mg/kg
- ED50 (Mus musculus [4]): 13.6 mg/kg
- Log Ko [3]: 2.03

Compound: O=C1NC(=O)C(c2ccccc2)(c2ccccc2)N1 [PHENYTOIN]
- ED50 (Mus musculus [4]): 3.5 mg/kg
- ED50 (Mus musculus [5]): 3 mg/kg

Compound: O=C(CNC(=O)OCc1ccccc1)NC1CCCCC1
- ED50 (Mus musculus [4]): 33.4 mg/kg
- Protected/tested (Mus musculus [6]): 3
- Log Ko [3]: 3.7

Compound: CCCCCCCCCCNC(=O)CNC(=O)OCc1ccccc1
- Protected/tested (Mus musculus [7]): 2
- Protected/tested (Mus musculus [8]): 3
- Log Ko [3]: > 5

Compound: CCCCCNCC(N)=O [MILACEMIDE]
- ED50 (Mus musculus [1]): 30.2 mg/kg
- Protected/tested (Mus musculus [9]): 2

Compound: CC(C)(C)NC(=O)CNC(=O)OCc1ccccc1
- ED50 (Mus musculus [4]): 39.4 mg/kg
- Protected/tested (Mus musculus [10]): 4
- Log Ko [3]: 3.25

Compound: Cc1ccccc1NC(=O)CNC(=O)OCc1ccccc1
- ED50 (Mus musculus [1]): 74.3 mg/kg
- Protected/tested (Mus musculus [11]): 1
- Log Ko [3]: 3.49

Compound: CCCC(CCC)C(N)=O [VALPROMIDE]
- ED50 (Mus musculus [12]): 11.4 mg/kg
- ED50 (Mus musculus [13]): 14.9 mg/kg

Compound: COC(=O)CNC(=O)OCc1ccccc1
- Average latency (Mus musculus [14]): 154%
- Average latency (Mus musculus [15]): 139%
- ED50 (Mus musculus [12]): 16.5 mg/kg
- Protected/tested (Mus musculus [16]): 2
- Log Ko [3]: 2.64

Compound: CCCCCCCCCCOC(=O)CNC(=O)OCc1ccccc1
- Protected/tested (Mus musculus [17]): 1
- Protected/tested (Mus musculus [18]): 5
- Log Ko [3]: > 5

Compound: O=C(CNC(=O)OCc1ccccc1)Nc1ccccc1
- Protected/tested (Mus musculus [19]): 3
- Protected/tested (Mus musculus [20]): 4
- Log Ko [3]: 3.49

Compound: O=C(CNC(=O)OCc1ccccc1)OCc1ccccc1
- Protected/tested (Mus musculus [21]): 6
- Protected/tested (Mus musculus [22]): 4
- Log Ko [3]: 4.35

Compound: O=C(O)CNC(=O)OCc1ccccc1
- Average latency (Mus musculus [23]): 150%
- Average latency (Mus musculus [24]): 142%
- ED50 (Mus musculus [1]): 56.5 mg/kg
- Protected/tested (Mus musculus [25]): 2
- Tonic seizures (Mus musculus [26]): 55%
- Tonic seizures (Mus musculus [27]): 33%
- Tonic seizures (Mus musculus [28]): 45%
- Tonic seizures (Mus musculus [29]): 27%

Compound: O=C(CNC(=O)OCc1ccccc1)NCCc1ccccc1
- ED50 (Mus musculus [1]): 16.6 mg/kg
- ED50 (Mus musculus [4]): 8.1 mg/kg
- Log Ko [3]: 3.88

Compound: O=C(O)CNC(=O)CCc1ccccc1 [HYDROCINNAMOYLGLYCINE]
- Average latency (Mus musculus [30]): 99%
- Average latency (Mus musculus [31]): 96%
- Protected/tested (Mus musculus [32]): 6
- Protected/tested (Mus musculus [33]): 3
- Tonic seizures (Mus musculus [34]): 80%
- Tonic seizures (Mus musculus [35]): 100%

Compound: CCCC(CCC)C(=O)O [VALPROIC ACID]
- ED50 (Mus musculus [12]): 80.6 mg/kg
- ED50 (Mus musculus [13]): 44.5 mg/kg

Compound: NC(=O)CNC(=O)OCc1ccccc1
- ED50 (Mus musculus [1]): 8.3 mg/kg
- ED50 (Mus musculus [4]): 15.2 mg/kg
- Log Ko [3]: 1.52

Compound: COC(=O)CNC(=O)CCc1ccccc1
- Protected/tested (Mus musculus [36]): 3
- Protected/tested (Mus musculus [37]): 4
- Log Ko [3]: 2.37
